Test results reported in ChEMBL document CHEMBL1128719, “The synthesis, structure-activity, and structure-side effect relationships of a series of 8-alkoxy- and 5-amino-8-alkoxyquinolone antibacterial agents” (J Med Chem, 1995).
≈ marks a conversion by molar mass, not a printed value.

Key:
Klebsiella pneumoniae = assay: In vitro antibacterial activity was tested for Klebsiella pneumoniae MGH-2; format: functional
In short: (§1)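 Microtitration (microdilution) MIC determination in μg/mL against a panel of Gram-positive, Gram-negative and anaerobic organisms. Values come from duplicate or triplicate experiments and are stated accurate to ±50%.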

Streptococcus pyogenes = assay: In vitro antibacterial activity was tested for Streptococcus pyogenes C203; format: functional; in short: as §1
Escherichia coli [1] = assay: In vitro antibacterial activity was tested for Escherichia coli H560; format: functional; in short: as §1
Bacteroides fragilis = assay: In vitro antibacterial activity against Bacteroides fragilis BFA; format: functional; in short: as §1
Staphylococcus aureus [2] = assay: In vitro antibacterial activity was tested for Staphylococcus aureus UC-76; format: functional; in short: as §1
Providencia rettgeri = assay: In vitro antibacterial activity was tested for Providencia rettgeri H1771; format: functional; in short: as §1
Enterobacter cloacae = assay: In vitro antibacterial activity was tested for Enterobacter cloacae HA2646; format: functional
Streptococcus pneumoniae = assay: In vitro antibacterial activity was tested for Streptococcus pneumoniae SV-1; format: functional; in short: as §1
Clostridium perfringens = assay: In vitro antibacterial activity against Clostridium perfringens CP 3-1; format: functional
Escherichia coli [3] = assay: In vitro antibacterial activity was tested for Escherichia coli Vogel; format: functional; in short: as §1
Staphylococcus aureus [4] = assay: In vitro antibacterial activity was tested for Staphylococcus aureus H228; format: functional; in short: as §1
Pseudomonas aeruginosa = assay: In vitro antibacterial activity was tested for Pseudomonas aeruginosa UI-18; format: functional; in short: as §1
[5] = tested on: Peptoniphilus asaccharolyticus; assay: In vitro antibacterial activity was tested for Pepto asac PA 3-1; format: functional; in short: as §1
Cutibacterium acnes = assay: In vitro antibacterial activity was tested for Propion acnes PA5-1; format: functional; in short: as §1
V79 = assay: Clonogenic cytotoxicity against Chinese hamster V-79 cells; format: functional, cell-based; conditions: Cricetulus griseus
Enterococcus faecalis = assay: In vitro antibacterial activity was tested for Streptococcus faecalis MGH-2; format: functional; in short: as §1
Clostridioides difficile = assay: In vitro antibacterial activity was tested for Clostridium diff CD1-1; format: functional

Compound | MIC (Klebsiella pneumoniae) | MIC (Streptococcus pyogenes) | MIC (Escherichia coli [1]) | MIC (Bacteroides fragilis) | MIC (Staphylococcus aureus [2]) | MIC (Providencia rettgeri) | MIC (Enterobacter cloacae) | MIC (Streptococcus pneumoniae) | MIC (Clostridium perfringens) | MIC (Escherichia coli [3]) | MIC (Staphylococcus aureus [4]) | MIC (Pseudomonas aeruginosa) | MIC [5] | MIC (Cutibacterium acnes) | IC50 (V79) | MIC (Enterococcus faecalis) | MIC (Clostridioides difficile)
CCOc1c(N2CCC(N)C2)c(F)cc2c(=O)c(C(=O)O)cn(C3CC3)c12 (stereo not drawn) | 0.2 µg/mL (≈ 0.533 µM) | 0.2 µg/mL (≈ 0.533 µM) | 0.05 µg/mL (≈ 0.133 µM) | 1.6 µg/mL (≈ 4.26 µM) | 0.013 µg/mL (≈ 0.0346 µM) | 0.4 µg/mL (≈ 1.07 µM) | 0.1 µg/mL (≈ 0.266 µM) | 0.1 µg/mL (≈ 0.266 µM) | 0.8 µg/mL (≈ 2.13 µM) | 0.05 µg/mL (≈ 0.133 µM) | 0.05 µg/mL (≈ 0.133 µM) | 3.1 µg/mL (≈ 8.26 µM) | 0.8 µg/mL (≈ 2.13 µM) | 3.1 µg/mL (≈ 8.26 µM) | 210 µg/mL (≈ 559 µM) | 0.1 µg/mL (≈ 0.266 µM) | 3.1 µg/mL (≈ 8.26 µM)
NC1CCCN(c2c(F)cc3c(=O)c(C(=O)O)cn(C4CC4)c3c2Cl)C1 (stereo not drawn) | – | – | – | 0.2 µg/mL (≈ 0.527 µM) | – | – | – | – | 0.1 µg/mL (≈ 0.263 µM) | – | – | – | 0.4 µg/mL (≈ 1.05 µM) | 0.2 µg/mL (≈ 0.527 µM) | – | – | 0.4 µg/mL (≈ 1.05 µM)
NC1CCCN(c2nc3c(cc2F)c(=O)c(C(=O)O)cn3C2CC2)C1 (stereo not drawn) | – | – | – | 25 µg/mL (≈ 72.2 µM) | – | – | – | – | 0.8 µg/mL (≈ 2.31 µM) | – | – | – | 6.3 µg/mL (≈ 18.2 µM) | 6.3 µg/mL (≈ 18.2 µM) | – | – | > 25 µg/mL
COc1c(N2CC[C@H](N)C2)c(F)c(N)c2c(=O)c(C(=O)O)cn(C3CC3)c12 | 0.1 µg/mL (≈ 0.266 µM) | 0.05 µg/mL (≈ 0.133 µM) | 0.05 µg/mL (≈ 0.133 µM) | 1.6 µg/mL (≈ 4.25 µM) | 0.013 µg/mL (≈ 0.0345 µM) | 0.2 µg/mL (≈ 0.531 µM) | 0.05 µg/mL (≈ 0.133 µM) | 0.025 µg/mL (≈ 0.0664 µM) | 0.8 µg/mL (≈ 2.13 µM) | 0.05 µg/mL (≈ 0.133 µM) | 0.025 µg/mL (≈ 0.0664 µM) | 0.8 µg/mL (≈ 2.13 µM) | 1.6 µg/mL (≈ 4.25 µM) | 1.6 µg/mL (≈ 4.25 µM) | – | 0.1 µg/mL (≈ 0.266 µM) | 3.1 µg/mL (≈ 8.24 µM)
Nc1c(F)c(N2CCCC(N)C2)c(F)c2c1c(=O)c(C(=O)O)cn2C1CC1 (stereo not drawn) | – | – | – | – | – | – | – | – | – | – | – | – | – | – | 19 µg/mL (≈ 50.2 µM) | – | –
COc1c(N2CC[C@@H](N)C2)c(F)cc2c(=O)c(C(=O)O)cn(C3CC3)c12 | 0.025 µg/mL (≈ 0.0692 µM) | 0.05 µg/mL (≈ 0.138 µM) | 0.025 µg/mL (≈ 0.0692 µM) | 0.4 µg/mL (≈ 1.11 µM) | 0.025 µg/mL (≈ 0.0692 µM) | 0.05 µg/mL (≈ 0.138 µM) | 0.025 µg/mL (≈ 0.0692 µM) | 0.05 µg/mL (≈ 0.138 µM) | 0.5 µg/mL (≈ 1.38 µM) | 0.025 µg/mL (≈ 0.0692 µM) | 0.05 µg/mL (≈ 0.138 µM) | 0.8 µg/mL (≈ 2.21 µM) | 0.4 µg/mL (≈ 1.11 µM) | 0.2 µg/mL (≈ 0.553 µM) | – | 0.05 µg/mL (≈ 0.138 µM) | 0.8 µg/mL (≈ 2.21 µM)
COc1c(N2CCNCC2)c(F)cc2c(=O)c(C(=O)O)cn(C3CC3)c12 | 0.1 µg/mL (≈ 0.277 µM) | 0.1 µg/mL (≈ 0.277 µM) | 0.025 µg/mL (≈ 0.0692 µM) | 0.8 µg/mL (≈ 2.21 µM) | 0.05 µg/mL (≈ 0.138 µM) | 0.1 µg/mL (≈ 0.277 µM) | 0.025 µg/mL (≈ 0.0692 µM) | 0.1 µg/mL (≈ 0.277 µM) | 0.4 µg/mL (≈ 1.11 µM) | 0.05 µg/mL (≈ 0.138 µM) | 0.2 µg/mL (≈ 0.553 µM) | 0.8 µg/mL (≈ 2.21 µM) | 3.1 µg/mL (≈ 8.58 µM) | 0.4 µg/mL (≈ 1.11 µM) | – | 0.2 µg/mL (≈ 0.553 µM) | 1.6 µg/mL (≈ 4.43 µM)
COc1c(N2CCC(CN)CC2)c(F)cc2c(=O)c(C(=O)O)cn(C3CC3)c12 | 0.2 µg/mL (≈ 0.514 µM) | 0.025 µg/mL (≈ 0.0642 µM) | 0.1 µg/mL (≈ 0.257 µM) | 0.8 µg/mL (≈ 2.05 µM) | 0.05 µg/mL (≈ 0.128 µM) | 0.4 µg/mL (≈ 1.03 µM) | 0.1 µg/mL (≈ 0.257 µM) | 0.025 µg/mL (≈ 0.0642 µM) | 0.4 µg/mL (≈ 1.03 µM) | 0.1 µg/mL (≈ 0.257 µM) | 0.1 µg/mL (≈ 0.257 µM) | 1.6 µg/mL (≈ 4.11 µM) | 0.4 µg/mL (≈ 1.03 µM) | 0.4 µg/mL (≈ 1.03 µM) | 94 µg/mL (≈ 241 µM) | 0.05 µg/mL (≈ 0.128 µM) | 0.8 µg/mL (≈ 2.05 µM)
